# Granule exo inh: LAMP-1 surface exposure blockers, TALL-104 cells – cell-based, flow cytometry, MLPCN library, primary screen; AID 651702, 2012; TALL-104 LAMP-1 surface exposure; cells stimulated with thapsigargin and PMA; 360,000 tested, 0.66% active; inhibition, % at 10 µM;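 active = inhibition above about 55%, limit read from the data; inconclusive = no clear call, values can overlap the other calls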
# Myeloid diff MLP: induction of myeloid progenitor differentiation, primary screen, cell-based, flow cytometry, MLPCN library. calls only at 10 µM. 360,000 tested, 1% active. ER-HoxA9 myeloid progenitors, lysozyme-GFP differentiation. AID 624256, 2012;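 active = normalized GFP-positive differentiation at or above the plate's own cutoff, the solvent-only control mean plus 3 SD; inconclusive = no clear call, values can overlap the other calls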;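 also: cells exposed to compound for four days before flow analysis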
# HNF4A DNA FP: change in binding of human HNF4A to DNA, primary screen, biochemical, fluorescence polarization, FITC-DNA; Hepatocyte nuclear factor 4-alpha (Homo sapiens), P41235; 1 h; activity change, % at 10 µM; 360,000 tested, 0.3% active; in the data active = activity change above about 30%, passing the limit was not always enough
# Target sequence (P41235 whole entry, looked up): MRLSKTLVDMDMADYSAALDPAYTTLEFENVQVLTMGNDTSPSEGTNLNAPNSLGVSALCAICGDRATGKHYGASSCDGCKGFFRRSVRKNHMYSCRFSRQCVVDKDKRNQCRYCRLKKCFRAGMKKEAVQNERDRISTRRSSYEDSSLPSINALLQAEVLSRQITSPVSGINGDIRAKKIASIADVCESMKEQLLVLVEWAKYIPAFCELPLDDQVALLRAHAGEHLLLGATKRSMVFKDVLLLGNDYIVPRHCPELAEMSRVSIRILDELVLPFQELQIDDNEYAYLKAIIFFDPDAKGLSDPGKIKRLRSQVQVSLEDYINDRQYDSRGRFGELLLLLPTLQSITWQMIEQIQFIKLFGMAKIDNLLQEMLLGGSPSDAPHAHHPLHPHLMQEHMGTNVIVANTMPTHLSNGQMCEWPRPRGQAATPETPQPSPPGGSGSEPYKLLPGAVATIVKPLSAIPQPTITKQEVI
# CSN deneddyl inh: inhibitors of CSN-mediated cullin deneddylation, primary screen, biochemical, fluorescence polarization, uHTS; Purified CSN, SCF-Nedd8-OG deneddylation; inhibition, % at 12.5 µM; 360,000 tested, 0.38% active;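 active = pattern-corrected inhibition above about 35%, with an unprinted fluorescence ratio check between 0.5 and 1.5, limit read from the data, passing the limit was not always enough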;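 also: 0% = enzyme with substrate and 100% = substrate without enzyme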
#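 Assay system: Purified human Csn5 enzyme expressed in HEK293T cells | Amount: Enzyme 0.24 nM | Measured by: Fluorescence polarization readout | Medium: Tris/NaCl/DTT buffer, pH 7.5 | Compound dosing: One concentration, 12.5 µM, 0.25% DMSO | Times: 90 min incubation of compound, enzyme and substrate at room temperature | Control set: no-enzyme wells high, enzyme-with-substrate wells low | Read-out: % inhibition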
# CSN deneddyl val: Csn5 deneddylation inhibitors, confirmation, biochemical, fluorescence polarization, single concentration, SCF-Nedd8OG substrate | Csn5 deneddylation of SCF-Nedd8OG, 90 min | 540 tested, 62% active | AID 720654, 2013 | inhibition, % at 16.6 µM | shares compounds with CSN deneddyl inh; in the data active = inhibition above about 50%;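 also: 0% = DMSO with enzyme and 100% = no enzyme wells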
# MMP-2 counter: MMP-2 protease inhibition counter-screen, confirmation, counter-screen for CSN deneddylation inhibitor project, biochemical, fluorescence, single concentration. shares compounds with CSN deneddyl inh. recombinant MMP-2, FRET substrate fluorescence, 60 min. inhibition, % at 16.6 µM. 540 tested, 33% active. AID 720655, 2013;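 active = corrected plate-normalized z-score of 5 or more, or -5 or less, or inhibition of 15% or more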;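 also: plate controls were DMSO wells with enzyme for no effect and buffer wells lacking MMP-2 for full effect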
# Thrombin cntr: blocks bovine thrombin in a CSN deneddylation counter-screen. shares compounds with CSN deneddyl inh. bovine thrombin cleavage of Ub4-pepOG, fluorescence polarization. inhibition, % at 16.6 µM. 540 tested, 49% active;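 active = inhibition at or above a set limit, with a fluorescence interference ratio between 0.5 and a set maximum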
# HNF4A confirm: change in HNF4A binding to DNA, retest, confirmation, biochemical, fluorescence polarization, FITC-DNA; shares compounds with HNF4A DNA FP; 1 h; activity change, % at 12.5 µM; 210 tested, 99% active; AID 1224897, 2016; call rule not given here
# * marks the source's active call; other numbers are inactive results; i = inactive; ? = inconclusive; / = no result shown. A selection: hits, their analogues and other compounds. The true share with any hit is near 2.2%.
SMILES,Granule exo inh,Myeloid diff MLP,HNF4A DNA FP,CSN deneddyl inh,CSN deneddyl val,MMP-2 counter,Thrombin cntr,others
C=CCCC1(C(C)C)C(=O)NC(=S)NC1=O,10,i,1,-4,/,/,/,
O=C1NC(=O)N(Cc2ccc(F)cc2)C(=O)/C1=C\c1ccc([N+](=O)[O-])s1,54,i,-9,35*,34,15*,0,
O=C1NC(=O)N(c2cccc(Cl)c2)C(=O)/C1=C\c1ccc(Sc2nc3ccccc3[nH]2)o1,3,i,16,38*,8,-7,25*,
CC(C)OC(=O)c1c(N)n(CC2CCCO2)c2nc3ccccc3nc12 (stereo not drawn),-2,i,4,-3,/,/,/,
CN(C)c1ccc(/C=C2/C(=O)NC(=O)N(Cc3ccco3)C2=O)cc1,-1,i,-9,30,/,/,/,
Cc1ccccc1NC(=NCCCN1CC1)Nc1ccccc1C,0,i,174,117*,-59,26*,29*,
Cc1cc(/C=C2/C(=O)NC(=O)N(Cc3ccco3)C2=O)c(C)n1-c1ccccc1,11,i,-4,15,/,/,/,
CCOC(=O)c1c(-n2c(C)cc(C=C3C(=O)NC(=S)NC3=O)c2C)sc2c1CCCC2,2,i,-6,49*,83*,31*,12,
COc1ccc(CN2C(=O)NC(=O)/C(=C\c3cc(OC)c(OC)c(OC)c3)C2=O)cc1,13,i,6,4,/,/,/,
Cc1ccccc1CN1Cc2cnnn2-c2ccccc2C1C#N (stereo not drawn),11,?,1,2,/,/,/,
COc1ccc(CN2C(=O)NC(=O)/C(=C/c3ccc([N+](=O)[O-])s3)C2=O)cc1,41,i,3,42*,35,12,4,
CCn1nc(/C=C/c2ccccc2)nc2c(=O)n(C)c(=O)nc1-2,88*,?,107*,59*,9,3,-30,
COc1ccc(/C=C2/C(=O)N(Cc3ccco3)C(=O)N(C(C)C)C2=O)cc1,-1,i,24,99*,1,11,56*,
CN(C(=O)COC(=O)c1cn(C)c2ccccc12)C1CCCCC1,-2,i,1,3,/,/,/,
O=c1[nH]c(=S)n(-c2ccccc2)c(O)c1/C=N/N1CCCCC1c1cccnc1 (stereo not drawn),0,i,36*,37*,/,/,/,HNF4A confirm=61*
c1ccc2c(CN3CCN(C4CCCCC4)CC3)c[nH]c2c1,-6,i,3,4,/,/,/,
COc1ccc(CN2C(=O)NC(=O)/C(=C\c3ccco3)C2=O)cc1,-1,i,-6,62*,/,20*,15*,
COc1cc2c(cc1OC)C13CCN4CC5=CCOC(CC(=O)O)C(C5CC41)C3N2 (stereo not drawn),9,i,-3,-3,/,/,/,
CCN(CC)c1ccc(/C=C2/C(=O)NC(=O)N(Cc3ccco3)C2=O)cc1,0,i,2,63*,56*,19*,0,
CC[C@@H]1c2ccccc2[C@@H]2CC[C@H]1N2c1ccccc1,-5,i,1,0,/,/,/,
CCC1(C)OC(c2ccccc2)=C/C(=C/C=C2C(=O)NC(=O)NC2=O)O1 (stereo not drawn),0,i,180,78*,139*,-16,51*,
CC(C)N1C(=O)/C(=C/C=C/c2ccco2)C(=O)N(Cc2ccco2)C1=O,0,i,9,79*,25,12,27*,
COc1ccccc1-c1cc(NC(C)=O)c2ncc(-c3ccccc3)n2c1,54,i,3,0,/,/,/,
O=C(N/N=C/c1c(O)n(-c2cccc3ccccc23)c(=O)[nH]c1=O)c1ccncc1,17,i,39*,32,/,/,/,HNF4A confirm=49*
O=c1[nH]c(=O)n(Cc2ccccc2)c(O)c1C=NCCCO,4,i,35*,31,/,/,/,HNF4A confirm=61*
CCC1(Cc2ccccc2)C(=O)NC(=S)N(C)C1=O (stereo not drawn),1,i,0,-1,/,/,/,
COc1ccc(N2C(=O)/C(=C/c3ccc(N(C)C)o3)C(=O)NC2=S)cc1,5,i,126,24,/,/,/,
CCOCCCn1c(N)c(C(=O)Nc2sc3c(c2C(=O)OC)CCCC3)c2nc3ccccc3nc21,1,i,14,52*,93*,0,1,
